Experimental data taken from paper PMC4734651 (MedChemComm, 2014).

Molecular target: TrkA (Homo sapiens, UniProt P04629)
Test: TrkA biochemical screening assay
Details: 39 compared with 26
How it was run: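 5FAM-tagged TrkA peptide (1.5 μM final) and ATP (190 μM final) then added. Run to 10–20% conversion in no-inhibitor wells; no-enzyme blanks. Product/substrate peaks separated on chip; percent inhibition calculated.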

Chain of TrkA (P04629 33-796): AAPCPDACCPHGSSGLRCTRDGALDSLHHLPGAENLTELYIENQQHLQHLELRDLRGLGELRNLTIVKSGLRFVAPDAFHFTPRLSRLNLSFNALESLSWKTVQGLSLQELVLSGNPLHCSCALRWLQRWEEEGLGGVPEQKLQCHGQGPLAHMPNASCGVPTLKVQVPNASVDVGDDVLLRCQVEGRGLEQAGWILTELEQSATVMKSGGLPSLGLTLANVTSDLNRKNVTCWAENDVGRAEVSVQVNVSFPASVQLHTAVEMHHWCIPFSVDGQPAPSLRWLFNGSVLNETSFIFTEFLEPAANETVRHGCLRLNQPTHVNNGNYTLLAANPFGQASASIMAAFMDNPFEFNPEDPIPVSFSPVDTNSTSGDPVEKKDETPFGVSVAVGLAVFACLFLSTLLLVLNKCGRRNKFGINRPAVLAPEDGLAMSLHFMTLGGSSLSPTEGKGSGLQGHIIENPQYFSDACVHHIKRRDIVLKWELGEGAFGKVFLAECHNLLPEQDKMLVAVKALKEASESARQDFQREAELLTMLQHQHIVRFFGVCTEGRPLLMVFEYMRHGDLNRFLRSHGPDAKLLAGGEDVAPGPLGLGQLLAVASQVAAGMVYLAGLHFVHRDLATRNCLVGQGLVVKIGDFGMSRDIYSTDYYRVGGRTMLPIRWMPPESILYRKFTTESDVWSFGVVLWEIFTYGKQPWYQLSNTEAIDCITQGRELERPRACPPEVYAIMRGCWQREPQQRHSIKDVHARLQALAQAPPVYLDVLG

SMILES | increase in TrkA inhibition in comparison to 26
Cn1cc(-c2cncc(-c3ccc(NC(=O)Nc4cc(C(C)(C)C)on4)cc3)n2)cn1 [Compound 39] | ~ 5 fold

Same assay, conditions: chlorine at A-region derivatized, compared with 1a

SMILES | TrkA affinity increase relative to compound 1a [times]
COc1ccc(-c2cncc(Oc3cccc(NC(=O)Nc4cc(C(C)(C)C)on4)c3)n2)cc1 [Compound 9] | > 1000
CC(C)(C)c1cc(NC(=O)Nc2cccc(Oc3cncc(-c4ccc(S(C)(=O)=O)cc4)n3)c2)no1 [Compound 20] | > 1000

Other lines, results leading:

TrkA affinity increase relative to compound 1a [times] | SMILES
> 1000 | CC(C)(C)c1cc(NC(=O)Nc2cccc(Oc3cncc(-c4ccsc4)n3)c2)no1 [Compound 15]
> 1000 | CC(C)(C)c1cc(NC(=O)Nc2cccc(Oc3cncc(-c4ccc(F)cc4)n3)c2)no1 [Compound 36]
> 1000 | Cn1cc(-c2cncc(Oc3cccc(NC(=O)Nc4cc(C(C)(C)C)on4)c3)n2)cn1 [Compound 26]

Same assay, conditions: qualitative statement

SMILES | TrkA activity (in words)
CC(C)(C)c1cc(NC(=O)Nc2cccc(Oc3cncc(Cl)n3)c2)no1 [Compound 1a] | not strongly active
Cn1cc(-c2cncc(-c3ccc(NC(=O)Nc4cc(C(C)(C)C)on4)cc3)n2)cn1 [Compound 39] | far more potent than their ether linked counterparts
Cn1cc(-c2cncc(-c3ccc(NC(=O)Nc4cc(C(C)(C)C)nn4C)cc3)n2)cn1 [Compound 40] | far more potent than their ether linked counterparts

Other lines, results leading:

TrkA activity (in words) | SMILES
relatively inactive | CC(C)(C)c1ccc(NC(=O)Nc2cccc(Oc3cncc(-c4ccsc4)n3)c2)cc1 [Compound 13]
relatively inactive | Cn1nc(C(C)(C)C)cc1NC(=O)Nc1cccc(Oc2cncc(-c3ccsc3)n2)c1 [Compound 16]
relatively inactive | CC(C)(C)c1cc(NC(=O)Nc2cccc(Oc3cncc(-c4ccsc4)n3)c2)on1 [Compound 14]

Same assay, conditions: read-out: %TrkA inhibition, 20 μM

SMILES | inhibition at 20 µM [%]
CC(C)(C)c1cc(NC(=O)Nc2ccc(-c3cncc(Cl)n3)cc2)no1 [Compound 38] | 41.4 ± 3.3
Cn1cc(-c2cncc(-c3ccc(NC(=O)Nc4cc(C(C)(C)C)on4)cc3)n2)cn1 [Compound 39] | 96.1 ± 2.3
